Data: ChEMBL document CHEMBL1671820, “Incorporation of basic side chains into cryptolepine scaffold: structure-antimalarial activity relationships and mechanistic studies” (J Med Chem, 2011)

Experiments:
[1] = system: Nucleic Acid; test: Binding affinity to s(GATCCTAGGATC)2-DNA by fluorescence spectroscopy; assay type: nucleic-acid assay
In short: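 Buffer 0.01 M phosphate pH 7.4, 0.1 M NaCl, 25.0 C, 1 cm quartz cuvettes. Fluorescence: excitation 339 nm, emission 450–500 nm. Dilution-corrected intensity change fitted to single-site binding for Kd; Kass taken as 1/Kd.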

[2] = Inhibition of Plasmodium falciparum falcipain 2
[3] = Selectivity index, ratio of IC50 for african green monkey Vero cells to IC50 for chloroquine-resistant ring stage Plasmodium falciparum W2; assay type: toxicity, cell-based; settings: read-out: Ratio IC50
In short: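 Vero IC50 divided by W2 IC50. Vero: 15000 cells/well adhered overnight, then log dilutions from 30 mg/mL DMSO stock for 48 h. MTT 0.5 mg/mL final for 2 h at 37 C, formazan dissolved in 95% ethanol, A570 read against DMSO vehicle as 100% viability. W2: 48 h YOYO-1 flow-cytometric growth assay in human erythrocytes.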

[4] = system: Plasmodium falciparum; test: Antiplasmodial activity against chloroquine-sensitive ring stage Plasmodium falciparum 3D7 infected in human red blood cells after 48 hrs; assay type: functional, organism-based; settings: 3D7, 48 h
[5] = system: Plasmodium falciparum; test: Antiplasmodial activity against chloroquine and pyrimethamine-resistant ring stage Plasmodium falciparum V1/S infected in human red blood cells after 48 hrs; assay type: functional, organism-based
[6] = system: Plasmodium falciparum; test: Antiplasmodial activity against chloroquine-sensitive, mefloquine-resistant ring stage Plasmodium falciparum D6 infected in human red blood cells after 48 hrs; assay type: functional, organism-based; settings: D6, 48 h
[7] = system: Heme; test: Binding affinity to heme by UV-visible titration
In short: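 Hematin monomer (FPIX-OH, 10 μM) in pH 5.5 HEPES-buffered 40% DMSO v/v at 25 C, titrated with ligand from 100 μM solution until above hematin concentration. Stirred 1 min per addition; spectra 230–500 nm, Soret change at 402 nm. Absorbance dilution-corrected, nonlinear fit for Kd; Kass calculated from Kd.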

[8] = system: Plasmodium falciparum; test: Resistance index, ratio of IC50 for chloroquine-resistant ring stage Plasmodium falciparum W2 to IC50 for chloroquine-sensitive ring stage Plasmodium falciparum 3D7; assay type: functional
In short: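 W2 IC50 divided by 3D7 IC50. Both were measured by 48 h YOYO-1 flow-cytometric growth assay on sorbitol-synchronised 1% ring-stage cultures in human erythrocytes at 37 C under 3% O2.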

[9] = system: Plasmodium falciparum; test: Antiplasmodial activity against chloroquine-resistant ring stage Plasmodium falciparum W2 infected in human red blood cells after 48 hrs; assay type: functional, organism-based; settings: W2, 48 h
[10] = system: Vero; test: Cytotoxicity against african green monkey Vero cells after 48 hrs by MTT assay; assay type: cell-based; settings: Chlorocebus sabaeus
In short: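 Vero monkey kidney cells in DMEM with 10% FBS at 37 C, 7% CO2; seeded 15000 cells/well and adhered overnight. Log dilutions from 30 mg/mL DMSO stock, 48 h exposure. MTT at 0.5 mg/mL final for 2 h; formazan dissolved in 95% ethanol, read at 570 nm. Viability relative to DMSO-medium wells; IC50 from concentration–viability curve; doxorubicin as standard.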

[11] = Inhibition of Plasmodium falciparum falcipain 3

SMILES | Ka [1] [×10⁶ /M] | IC50 [2] [nM] | selectivity ratio [3] | IC50 [4] [nM] | IC50 [5] [nM] | IC50 [6] [nM] | Ka [7] [×10⁶ /M] | Ratio IC50 [8] | IC50 [9] [nM] | IC50 [10] [nM] | IC50 [11] [nM]
CC(C)NCCCNc1c2ccccc2[n+](C)c2c1[nH]c1ccccc12.[Cl-] | 5 | > 25000 | 125 | 26.1 | 28 | 34 | 0.2 | 0.8 | – | – | –
C[n+]1c2ccccc2c(NC2CCN(Cc3ccccc3)CC2)c2[nH]c3ccccc3c21.[Cl-] | 0.68 | 12800 | 21 | 56 | 59 | 86 | 0.125 | 1.8 | 108 | – | –
CCN(CC)CCCCNc1c2ccccc2[n+](C)c2c1[nH]c1ccccc12.[Cl-] | 9 | – | 358 | 22.3 | 66 | 71 | 0.15 | 0.4 | 29 | 10000 | –
CC(C)CN1CCC(Nc2c3ccccc3[n+](C)c3c2[nH]c2ccccc23)CC1.[Cl-] | 0.74 | 10500 | 70 | 70 | 76 | 86 | 0.227 | 0.9 | 70 | – | 16000
CCN(CC)CCNc1c2ccccc2[n+](C)c2c1[nH]c1ccccc12.[Cl-] | 1.14 | > 50000 | 34 | 130 | 72 | 70 | 0.41 | 1.2 | – | – | –
CCN(CC)Cc1ccc(Nc2c3ccccc3[n+](C)c3c2[nH]c2ccccc23)cc1O.[Cl-] | 0.8 | 15200 | 17 | 56 | 15 | 24 | 0.075 | 3.5 | 52 | – | –
C[n+]1c2cc(Cl)ccc2c(NC2CCNCC2)c2[nH]c3ccccc3c21.[Cl-] | 4.5 | 5600 | 98 | 65 | 52 | 70 | 0.18 | 0.9 | 45 | – | –
C[n+]1c2ccccc2c(Nc2cccnc2)c2[nH]c3ccccc3c21.[Cl-] | 1 | 9320 | 14 | 247 | 279 | 166 | 0.17 | 0.6 | 180 | – | –
C[n+]1c2ccccc2c(Nc2ccc(N3CCCCC3)cc2)c2[nH]c3ccccc3c21.[Cl-] | 3.4 | 8200 | 11 | 375 | 176 | 287 | 0.21 | 2.6 | 455 | – | –
C[n+]1c2cc(Cl)ccc2c(NC2CCNCC2)c2[nH]c3cc(Cl)ccc3c21.[Cl-] | 1.6 | 4800 | 16 | 31 | 35 | 30 | 0.12 | 1.4 | 48 | – | –
CCN(CC)CCCNc1c2ccccc2[n+](C)c2c1[nH]c1ccccc12.[Cl-] | 9.1 | – | 78 | 20 | 29 | – | 0.127 | 1.1 | – | – | –
C[n+]1c2ccccc2c(Nc2ccccc2)c2[nH]c3ccccc3c21.[Cl-] | 0.51 | 14000 | 2 | 291 | 128 | 154 | 0.155 | 0.2 | 265 | – | –
C[n+]1c2ccccc2c(NC2CCN(Cc3ccccc3O)CC2)c2[nH]c3ccccc3c21.[Cl-] | 0.6 | 14800 | 10 | 536 | 418 | 185 | 0.108 | 0.7 | 276 | – | 43000
CCN(CC)c1c2ccccc2[n+](C)c2c1[nH]c1ccccc12.[Cl-] | 0.47 | 18000 | 2 | 2200 | 1770 | 1290 | 0.19 | 0.7 | 1250 | – | 46300
CN(C)CC(C)(C)CNc1c2ccccc2[n+](C)c2c1[nH]c1ccccc12.[Cl-] | 2.6 | 33500 | 18 | 146 | 144 | 250 | 0.069 | 1.3 | – | – | 26000
CCN(CC)CCCC(C)Nc1c2ccccc2[n+](C)c2c1[nH]c1ccccc12.[Cl-] (centres undefined) | 4.3 | 11600 | 103 | 145 | 274 | 161 | 0.062 | 0.4 | 122 | – | 7000
C[n+]1c2ccccc2c(NCCCN2CCCCC2)c2[nH]c3ccccc3c21.[Cl-] | 5.3 | – | 56 | 23 | 28 | 34 | 0.161 | 1.3 | – | 20000 | –
CC(CN(C)C)Nc1c2ccccc2[n+](C)c2c1[nH]c1ccccc12.[Cl-] (centres undefined) | 1.9 | 8300 | 23 | 202 | 165 | 78 | 0.148 | 0.9 | 142 | – | 14000
CN(C)CCNc1c2ccccc2[n+](C)c2c1[nH]c1ccccc12.[Cl-] | 3.1 | > 50000 | 111 | 62 | 85 | 66 | 0.12 | 0.8 | – | – | –
CN(C)CCCNc1c2ccccc2[n+](C)c2c1[nH]c1ccccc12.[Cl-] | 3 | 34000 | 109 | 24 | 51 | 46 | 0.066 | 0.4 | 20 | – | > 50000
